The source made the active and inactive calls. The calls are words filed in the database; no cut-off is given here.

For assay [1], the system named is Rattus norvegicus. Nature of the assay: Antifertility activity in pregnant female albino rat assessed as implantation in both uterine horns on day 10 of pregnancy at 20 mg/kg/day, po for 5 days. In kind it is functional, organism-based. The method in brief:
(§1)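 Mated rats of proven fertility; day 1 = sperm-positive vaginal smear. Compound macerated with gum acacia, given orally days 1-5, five animals per group; initial dose 20 mg/kg/day unless stated otherwise. Uterine horns examined on day 10; scored positive only when implantations totally absent in both horns.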

Assay [2] deals with Rattus norvegicus. Nature of the assay: Antifertility activity in po dosed pregnant female albino rat assessed as absence of implantation in both uterine horns on day 10 of pregnancy compound administered for 5 days. The assay is classed as functional. The method in brief: as §1
The subject of assay [3] is Rattus norvegicus. Description: Estrogenic activity in immature female rat assessed as vaginal opening at 10 mg/kg, po bid for 3 days. In kind it is functional, organism-based. Set-up: dose 10 mg/kg. The method in brief:
(§2)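 Immature female rats, 25-30 g, scored for presence or absence of vaginal opening. Failure to induce opening was taken as complete absence of estrogenic activity.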

Assay [4] relates to Rattus norvegicus. Nature of the assay: Estrogenic activity in immature female rat assessed as uterine weight on day 4 at 10 mg/kg, po bid for 3 days (reference value: 13.6 +/- 0.8 mg). In kind it is functional.
The subject of assay [5] is Rattus norvegicus. Description: Estrogenic activity in immature female rat assessed as diestrus smear with leukocytes and mixture of leukocytes,epithelial cells at 10 mg/kg, po bid for 3 days. In kind it is functional, organism-based. Details: dose 10 mg/kg. In a few lines:
(§3)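 Immature female rats, 25-30 g. Vaginal smear scored as + (leucocytes with epithelial cells), ++ (proestrus, nucleated or nucleated plus cornified cells) or +++ (estrus, cornified cells only). Estrone used as standard.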

The test system of assay [6] is Rattus norvegicus. Nature of the assay: Estrogenic activity in immature female rat assessed as mixture of leukocytes and epithelial cells at 10 mg/kg, po bid for 3 days. The assay is classed as functional, organism-based. Details: dose 10 mg/kg. The following applies: Epithelial cell. The method in brief:
as §3

The subject of assay [7] is Rattus norvegicus. Description: Estrogenic activity in immature female rat assessed as vaginal opening at 5 mg/kg, po bid for 3 days. In kind it is functional, organism-based. Set-up: dose 5 mg/kg. In a few lines:
as §2

In assay [8] the test system is Rattus norvegicus. Nature of the assay: Estrogenic activity in immature female rat assessed as diestrus smear with leukocytes and proestrus smear with nucleated and cornified cells at 5 mg/kg, po bid for 3 days. In kind it is functional, organism-based. Set-up: dose 5 mg/kg. In a few lines:
as §3

The test system of assay [9] is Rattus norvegicus. Description: Estrogenic activity in immature female rat assessed as uterine weight on day 4 at 5 mg/kg, po bid for 3 days (reference value: 13.6 +/- 0.8 mg). In kind it is functional.
Assay [10] relates to Rattus norvegicus. Nature of the assay: Estrogenic activity in immature female rat assessed as diestrus smear with leukocytes at 10 mg/kg, po bid for 3 days. The assay is classed as functional, organism-based. Set-up: dose 10 mg/kg. In a few lines:
as §3

Assay [11] relates to Rattus norvegicus. Nature of the assay: Estrogenic activity in immature female rat assessed as mixture of leukocytes,epithelial cells and estrus smear with cornified cells at 10 mg/kg, po bid for 3 days. Details: dose 10 mg/kg. The assay is classed as functional, organism-based. The method in brief:
as §3

For assay [12], the system named is Rattus norvegicus. Nature of the assay: Estrogenic activity in immature female rat assessed as mixture of leukocytes, epithelial cells and proestrus smear with nucleated and cornified cells at 10 mg/kg, po bid for 3 days. In kind it is functional, organism-based. Set-up: dose 10 mg/kg. Conditions: Epithelial cell. In a few lines:
as §3

On to `Cc1ccc2c(c1)[C@@H](c1ccccc1)[C@@H](c1ccccc1)CO2` (relative stereo), for which the result in the assay on Rattus norvegicus [1] was inactive.
As for `CC1(C)Oc2ccccc2C(c2ccc(O)cc2)=C1c1ccccc1`, the outcome with Rattus norvegicus [1] was inactive.
Regarding `COc1ccc2c(c1)OC(C)(C)C(c1ccccc1)=C2c1ccc(OCCN2CCCC2)cc1.Cl`, the ED100 in the assay on Rattus norvegicus [2] was 5 mg/kg.
Take `COc1ccc(C2=C(c3ccccc3)C(C)(C)Oc3cc(OCCN4CCCC4)ccc32)cc1.Cl`: the ED100 with Rattus norvegicus [2] is 10 mg/kg.
With `CCN(CC)CCOc1ccc(C2=C(c3ccccc3)C(C)(C)Oc3cc(OC)ccc32)cc1.Cl`, the result with Rattus norvegicus [3] and in the assay with Rattus norvegicus [5] was Active. Besides, in the assay with Rattus norvegicus [4], the Activity came out at 42 mg. For the same molecule, the ED100 in the assay with Rattus norvegicus [2] amounted to 10 mg/kg.
With `COc1ccc2c(c1)OC(C)(C)[C@H](c1ccccc1)[C@H]2c1ccc(O)cc1` (relative stereo), the outcome in the assay on Rattus norvegicus [1] was inactive.
The same measure, in the same setting: then `COc1ccc2c(c1)OC(C)(C)C(c1ccc(Cl)cc1)=C2c1ccc(O)cc1`, with “inactive”.
`COc1ccc(C2=C(c3ccccc3)C(C)(C)Oc3cc(O)ccc32)cc1`: the outcome in the assay with Rattus norvegicus [1] was inactive.
`COc1ccc2c(c1)OC(C)(C)[C@H](c1ccccc1)[C@@H]2c1ccc(O)cc1` (relative stereo): in the assay with Rattus norvegicus [1], the outcome was inactive.
With `CCC1(CC)Oc2cc(OC)ccc2[C@@H](c2ccc(OCCN3CCCC3)cc2)[C@H]1c1ccccc1`, the Activity with Rattus norvegicus [4] is given as 16.5 mg. The result with Rattus norvegicus [1] was inactive.
With `COc1ccc2c(c1)OC(C)(C)[C@@H](c1ccccc1)[C@H]2c1ccc(OCCN2CCCC2)cc1`, the Activity with Rattus norvegicus [4] turned out to be 20.5 mg. Further, the result in the assay with Rattus norvegicus [1] was inactive.
As to `COc1ccc2c(c1)OC[C@H](c1ccccc1)[C@@H]2c1ccc(OCCN2CCCC2)cc1` (relative stereo), the outcome in the assay on Rattus norvegicus [3], with Rattus norvegicus [6], in the assay on Rattus norvegicus [7] and with Rattus norvegicus [8] was Active. The Activity in the assay with Rattus norvegicus [4] worked out at 50.6 mg; in the assay with Rattus norvegicus [9] it was 43.7 mg. The ED100 with Rattus norvegicus [2] was 1 mg/kg.
On to `COc1ccc(C2=C(c3ccc(OC)cc3)C(C)(C)Oc3cc(OC)ccc32)cc1`, for which the result in the assay with Rattus norvegicus [1] was inactive.
Turning to `CCC1(CC)Oc2cc(OC)ccc2[C@@H](c2ccc(O)cc2)[C@H]1c1ccccc1` (relative stereo), the Activity with Rattus norvegicus [4] is listed as 14.6 mg. The result with Rattus norvegicus [1] was inactive.
Turning to `CCC1(CC)Oc2cc(OC)ccc2C(c2ccc(OCCN3CCCC3)cc2)=C1c1ccccc1.Cl`, the result in the assay with Rattus norvegicus [3] and in the assay with Rattus norvegicus [10] was Active. Moreover, the Activity in the assay with Rattus norvegicus [4] turned out to be 35.4 mg. Also, in the assay with Rattus norvegicus [2], the ED100 stood at 10 mg/kg.
On to `Cc1ccc2c(c1)[C@H](c1ccccc1)[C@@H](c1ccccc1)CO2` (relative stereo), for which, in the assay with Rattus norvegicus [1], the outcome was inactive.
With `CC1(C)Oc2ccccc2C(c2ccc(OCCN3CCCC3)cc2)=C1c1ccccc1.Cl`, the ED100 with Rattus norvegicus [2] is 10 mg/kg.
On to `COc1ccc2c(c1)OC(C)(C)[C@@H](c1ccccc1)[C@@H]2c1ccc(OCCN2CCCC2)cc1` [LEVORMELOXIFENE], for which the outcome in the assay on Rattus norvegicus [3] and with Rattus norvegicus [11] was Active. In the assay on Rattus norvegicus [4], the Activity is 48.3 mg. The ED100 in the assay with Rattus norvegicus [2] was 0.25 mg/kg.
Take `COc1ccc2c(c1)OC(C)(C)C(c1ccccc1)=C2c1ccc(O)cc1`: the outcome in the assay on Rattus norvegicus [3] and with Rattus norvegicus [12] was Active. The Activity in the assay on Rattus norvegicus [4] is listed as 49.2 mg. Further, the result with Rattus norvegicus [1] was inactive.
As to `COc1ccc2c(c1)OC[C@H](c1ccccc1)[C@H]2c1ccc(OCCN2CCCC2)cc1` (relative stereo), the result in the assay with Rattus norvegicus [3] and with Rattus norvegicus [5] was Active. Also, the Activity in the assay with Rattus norvegicus [4] came out at 48.3 mg. For the same molecule, in the assay on Rattus norvegicus [2], the ED100 amounted to 0.25 mg/kg.
On to `COc1ccc2c(c1)OCC(c1ccccc1)=C2c1ccc(OCCN2CCCC2)cc1`, for which the result in the assay on Rattus norvegicus [3] and in the assay with Rattus norvegicus [10] was Active. In addition, in the assay with Rattus norvegicus [4], the Activity is on record as 37.4 mg. In the assay on Rattus norvegicus [2], the ED100 came to 0.15 mg/kg.
Regarding `CCC1(CC)Oc2cc(OC)ccc2[C@H](c2ccc(OCCN3CCCC3)cc2)[C@H]1c1ccccc1`, the outcome in the assay with Rattus norvegicus [3] and in the assay on Rattus norvegicus [11] was Active. In the assay with Rattus norvegicus [4], the Activity amounted to 46.6 mg. The ED100 in the assay with Rattus norvegicus [2] is 5 mg/kg.
For `CCC1(CC)Oc2cc(OC)ccc2C(c2ccc(O)cc2)=C1c1ccccc1`, the outcome with Rattus norvegicus [3] and in the assay with Rattus norvegicus [10] was Active. For the same molecule, in the assay with Rattus norvegicus [4], the Activity stood at 39.2 mg. In the assay on Rattus norvegicus [1], the outcome was inactive.
As for `COc1ccc2c(c1)OC(C)(C)C(c1ccc(Cl)cc1)=C2c1ccc(OCCN2CCCC2)cc1.Cl`, the ED100 in the assay on Rattus norvegicus [2] was 5 mg/kg.
